pIC50: −log10 of the molar value. Counter-ions that a name gives are not always drawn. Calls of active or inactive are those of the source. No cut-off for these calls is given here.

A short description of data set [1]: Displacement of [3H]-BTX-B from neuronal voltage-gated sodium channel in rat cerebral cortex synaptoneurosomes. It counts as tissue-based. The essentials: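 Rat forebrain membranes incubated with [3H]-batrachotoxin (30–60 Ci/mmol) in 50 mM HEPES pH 7.4 with 130 mM choline chloride, 37 °C, 60 min. Stopped by rapid vacuum filtration onto glass fiber filters, and filter radioactivity compared with control. Percent inhibition at 5–7 concentrations spanning the IC50, each in triplicate. IC50 by Probit analysis of the concentration versus percent binding curve. Aconitine 1 μM as positive control.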
(Loss of bound radioactivity is the signal in a displacement assay; it reports binding, not function.)

For the next data set, the species on record is Rattus norvegicus. The experiment in a line: Displacement of [3H]-BTX-B from neuronal voltage-gated sodium channel in rat cerebral cortex synaptoneurosomes at 40 uM. It counts as tissue-based. The method in brief:
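Single-concentration screen at 40 μM. Rat forebrain membranes with [3H]-batrachotoxin (30–60 Ci/mmol) in 50 mM HEPES pH 7.4 containing 130 mM choline chloride, 37 °C for 60 min. Rapid vacuum filtration onto glass fiber filters, and trapped radioactivity compared with control values to give percent displacement. Aconitine 1 μM as positive control.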

Data set [2] is described as follows: Lipophilicity, log P of the compound. The data set is classed as physicochemical. The settings on record: octanol/water. The essentials:
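logP calculated with a chemical properties tool, not measured.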

In data set [3] the target is Sodium channel protein type 2 subunit alpha (Homo sapiens) (UniProt Q99250). Put plainly: Inhibition of human Nav1.2 channel expressed in HEK293 cells assessed as blocked of sodium current elicited at +10 mV for 12 mins from holding potential -100 mV at 100 uM by patch clamp method. The data set is classed as cell-based. Details: scale not given: the % may be the effect or the level left. Particulars: in the assay text read “12 ms” for “12 mins”. The essentials:
(§1)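 Whole-cell patch clamp on HEK293 cells stably expressing human Nav1.2, grown in DMEM/F12 with 10% FBS, penicillin/streptomycin and G418 at 37 °C, 5% CO2. Step to +10 mV for 12 ms from −100 mV holding. Pipette contains CsCl/BAPTA (pH 7.4); bath contains 130 mM NaCl (pH 7.4). DMSO at most 0.3%, 20–22 °C, ≥75% series-resistance compensation. Compound at 100 μM, followed by washout; n = 4.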
A general note: The patch-clamp technique gives a direct electrical read-out from membranes.

For data set [4] the target is unchanged. Put plainly: Inhibition of human Nav1.2 channel expressed in HEK293 cells assessed as blocked of sodium current elicited at +10 mV for 12 mins from holding potential -100 mV at 100 uM measured after washout by patch clamp method. The data set is classed as cell-based. Particulars: in the assay text read “12 ms” for “12 mins”. The essentials:
as §1

Sodium channel protein type 2 subunit alpha (Homo sapiens), sequence (Q99250 whole entry, looked up): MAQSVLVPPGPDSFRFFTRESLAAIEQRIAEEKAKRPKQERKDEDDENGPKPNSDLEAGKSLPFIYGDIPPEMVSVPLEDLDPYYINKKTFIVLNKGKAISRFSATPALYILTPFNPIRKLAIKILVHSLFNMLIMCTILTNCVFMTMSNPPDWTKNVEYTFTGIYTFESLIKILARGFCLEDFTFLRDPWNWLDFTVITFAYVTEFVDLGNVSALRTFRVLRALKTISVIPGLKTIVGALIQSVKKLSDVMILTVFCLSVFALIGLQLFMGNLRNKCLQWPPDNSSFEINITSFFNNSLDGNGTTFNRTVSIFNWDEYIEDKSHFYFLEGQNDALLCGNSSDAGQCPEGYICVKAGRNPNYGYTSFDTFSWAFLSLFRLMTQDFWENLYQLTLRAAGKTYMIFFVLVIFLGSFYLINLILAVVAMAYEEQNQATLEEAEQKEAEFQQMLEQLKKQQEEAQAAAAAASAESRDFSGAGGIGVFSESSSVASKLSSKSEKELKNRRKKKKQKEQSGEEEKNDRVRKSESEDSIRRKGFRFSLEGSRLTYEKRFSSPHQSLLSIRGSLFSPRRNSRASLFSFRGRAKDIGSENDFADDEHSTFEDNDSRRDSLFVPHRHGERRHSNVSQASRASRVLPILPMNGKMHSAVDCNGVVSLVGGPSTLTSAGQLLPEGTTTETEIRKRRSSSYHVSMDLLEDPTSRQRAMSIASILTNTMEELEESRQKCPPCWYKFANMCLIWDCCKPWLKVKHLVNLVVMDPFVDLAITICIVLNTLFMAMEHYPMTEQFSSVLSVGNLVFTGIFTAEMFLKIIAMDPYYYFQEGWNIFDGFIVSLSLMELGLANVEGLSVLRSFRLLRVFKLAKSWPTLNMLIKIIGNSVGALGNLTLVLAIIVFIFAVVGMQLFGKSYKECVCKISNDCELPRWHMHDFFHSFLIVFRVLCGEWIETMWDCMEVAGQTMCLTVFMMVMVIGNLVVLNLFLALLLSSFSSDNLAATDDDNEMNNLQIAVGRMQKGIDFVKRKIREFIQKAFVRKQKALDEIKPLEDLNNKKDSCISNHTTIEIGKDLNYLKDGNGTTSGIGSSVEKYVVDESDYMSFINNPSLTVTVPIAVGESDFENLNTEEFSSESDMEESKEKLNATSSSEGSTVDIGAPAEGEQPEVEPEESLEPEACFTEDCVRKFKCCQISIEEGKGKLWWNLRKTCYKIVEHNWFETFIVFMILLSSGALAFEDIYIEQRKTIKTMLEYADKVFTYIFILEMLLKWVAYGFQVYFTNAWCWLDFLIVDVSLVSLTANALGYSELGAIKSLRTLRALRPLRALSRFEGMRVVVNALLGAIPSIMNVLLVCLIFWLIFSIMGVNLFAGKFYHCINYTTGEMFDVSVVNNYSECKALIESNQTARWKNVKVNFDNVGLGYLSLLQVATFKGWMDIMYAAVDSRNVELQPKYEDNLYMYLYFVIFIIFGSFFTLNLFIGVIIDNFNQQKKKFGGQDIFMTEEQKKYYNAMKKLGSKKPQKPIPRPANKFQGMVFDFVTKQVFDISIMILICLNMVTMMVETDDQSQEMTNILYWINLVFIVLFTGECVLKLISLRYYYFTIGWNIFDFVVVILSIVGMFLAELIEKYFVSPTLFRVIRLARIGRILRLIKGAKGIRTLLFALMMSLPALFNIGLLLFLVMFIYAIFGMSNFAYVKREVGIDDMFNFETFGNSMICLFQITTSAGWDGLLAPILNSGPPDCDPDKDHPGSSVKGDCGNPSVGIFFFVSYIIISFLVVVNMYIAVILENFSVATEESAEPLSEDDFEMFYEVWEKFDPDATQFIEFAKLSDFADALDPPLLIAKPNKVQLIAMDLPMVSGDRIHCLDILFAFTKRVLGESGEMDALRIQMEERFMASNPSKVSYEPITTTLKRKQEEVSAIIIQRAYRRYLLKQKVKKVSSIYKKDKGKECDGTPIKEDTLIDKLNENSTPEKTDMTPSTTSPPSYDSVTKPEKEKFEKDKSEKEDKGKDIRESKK

Broadly, the pIC50 is −log10 of the IC50, conventionally taken in molar units. Regarding `CCCCC1(c2ccccc2C)NC(=O)NC1=O` (stereo unspecified), the pIC50 in data set [1] is 3.65.

For the compound `CCCC1(c2ccccc2)NC(=O)NC1=O` (stereo unspecified), in data set [1], the pIC50 is 3.79.

As for `CCN(CC)CC(=O)Nc1c(C)cc(C(O)(C(N)=O)c2ccccc2)cc1C` (stereo unspecified), in the data set listed under Rattus norvegicus, the Activity was found to be 16%.

The compound `CCCCCCC1(c2cc(C)c(NC(=O)CN(CC)CC)c(C)c2)NC(=O)NC1=O` (stereo unspecified) came in with an Activity in the data set listed under Rattus norvegicus of 68%.

One may read the logP as the decadic logarithm of the partition coefficient of the neutral form, usually between octanol and water. `CCCNC(C)C(=O)Nc1ccccc1C` (stereo unspecified) [PRILOCAINE] showed a negative-log IC50 (pIC50) in data set [1] of 4.27. The same compound returned a logP in data set [2] of 2.18.

For `CC(CNC1CCCCC1)OC(=O)c1ccccc1` (stereo unspecified) [HEXYLCAINE], the pIC50 in data set [1] is 5.15. Further, in data set [2], the logP came to 3.34.

In turn, `CCCCCCCCC1(c2ccccc2)NC(=O)NC1=O` (stereo unspecified) showed a pIC50 in data set [1] of 5.30. The same compound displayed a log partition coefficient (logP) in data set [2] of 4.96.

Take `CCCCCCCC1(c2ccccc2)NC(=O)NC1=O` (stereo unspecified): the pIC50 in data set [1] is 5.30.

In the data set filed under Rattus norvegicus, `CCN(CC)CC(=O)Nc1ccc(C2(c3ccccc3)NC(=O)NC2=O)cc1` (stereo unspecified) yielded an Activity of 50%.

Compound `CCN(CC)CC(=O)Nc1c(C)cc(C2(c3ccccc3)NC(=O)NC2=O)cc1C` (stereo unspecified) registered an Activity in the data set filed under Rattus norvegicus of 49%.

For the compound `CCCCCCCC1(c2cc(C)c(NC(=O)CN(CC)CC)c(C)c2)NC(=O)NC1=O` (stereo unspecified), the Activity in the data set filed under Rattus norvegicus came out at 71%.

Take `CCCCCC1(c2ccccc2)NC(=O)N(C)C1=O` (stereo unspecified): the pIC50 in data set [1] was 4.41. The compound also gave a lipophilicity (logP) in data set [2] of 2.96.

On to `CCCCCCCCCC1(c2cc(C)c(NC(=O)CN(CC)CC)c(C)c2)NC(=O)NC1=O` (stereo unspecified), for which, in the data set filed under Rattus norvegicus, the Activity was 69%.

Turning to `O=C1C(c2ccccc2)N2CCCCN1C2=O` (stereo unspecified), the pIC50 in data set [1] is 3.15. The compound further yielded a logP in data set [2] of 2.01.

Turning to `COC(=O)[C@H]1[C@@H](OC(=O)c2ccccc2)C[C@@H]2CC[C@H]1N2C` [COCAINE], in data set [1], the pIC50 is 4.31. The compound further showed a logP in data set [2] of 1.82.

On to `CC1CCCCN1CCCOC(=O)c1ccccc1` (stereo unspecified) [PIPEROCAINE], for which the pIC50 in data set [1] was 4.89. Besides, in data set [2], the logP stood at 3.01.

`O=C1C(c2ccccc2)N2CCCCCN1C2=O` (stereo unspecified) showed a pIC50 in data set [1] of 3.37. In addition, the logP in data set [2] turned out to be 2.51.

Compound `CCCCC1(c2cccc(C)c2)NC(=O)NC1=O` (stereo unspecified) had a pIC50 in data set [1] of 4.24.

`CCCCOc1cc(C(=O)NCCN(CC)CC)c2ccccc2n1` [DIBUCAINE] came in with a logP in data set [2] of 3.77.

Compound `CCCOc1ccc(C(=O)OCCN(CC)CC)cc1N` [PROPARACAINE] gave a pIC50 in data set [1] of 5.70. The same compound had a logP in data set [2] of 2.42.

In data set [1], `CCCCCCCC(O)(C(N)=O)c1ccccc1` (stereo unspecified) showed a pIC50 of 5.05.

In data set [1], `O=C1NC(=O)C2(CCc3ccccc32)N1` (stereo unspecified) showed a pIC50 of 2.68.

In the case of `CCCCCCCC(O)(C(N)=O)c1cc(C)c(NC(=O)CN(CC)CC)c(C)c1` (stereo unspecified), the values for the Activity (in data set [3]; in the data set listed under Rattus norvegicus) were 67.7% and 83%, respectively. Besides, the result in data set [4] was inactive.

`CCN1C(=O)NC(=O)C1(C)c1ccccc1` (stereo unspecified) gave a pIC50 in data set [1] of 3.14.

`CCCOc1cc(N)ccc1C(=O)OCCN(CC)CC` [PROPOXYCAINE HYDROCHLORIDE] had a pIC50 in data set [1] of 4.62. The compound further gave a log partition coefficient (logP) in data set [2] of 2.42.

`CCOC(=O)c1ccc(N)cc1` [BENZOCAINE] gave a pIC50 in data set [1] of 3.04. In data set [2], this compound displayed a log partition coefficient (logP) of 1.39.

For the compound `CCCCC1(c2ccccc2)NC(=O)NC1=O` (stereo unspecified), in data set [1], the negative logarithm of the IC50 (pIC50) was 3.99.

In data set [1], `O=C1NC(=O)C(c2ccccc2)(c2ccccc2)N1` [PHENYTOIN] had a pIC50 of 4.40.

Compound `CCCCCCC1(c2ccccc2)NC(=O)NC1=O` (stereo unspecified) had a pIC50 in data set [1] of 4.89.

On to `O=C1NC(=O)C2(CCCc3ccccc32)N1` (stereo unspecified), for which, in data set [1], the pIC50 is 3.07.

Compound `CCCCNc1ccc(C(=O)OCCN(C)C)cc1` [TETRACAINE] had a lipophilicity (logP) in data set [2] of 3.27.

Take `CC12C(=O)NC(=O)N1CCc1ccccc12` (stereo unspecified): the pIC50 in data set [1] is 3.60.

For the compound `CCOc1ccc(C(=O)OCCN(CC)CC)cc1` [PARETHOXYCAINE], the negative logarithm of the IC50 (pIC50) in data set [1] is 4.62. Besides, the logP in data set [2] was 2.74.

Regarding `O=C1NC(=O)C2(CCCCCc3ccccc32)N1` (stereo unspecified), in data set [1], the pIC50 is 3.60.

In data set [1], `O=C1NC(=O)C2(CCCCc3ccccc32)N1` (stereo unspecified) showed a pIC50 of 3.60.

With `CCN(CC)CC(=O)Nc1ccc(C(O)(C(N)=O)c2ccccc2)cc1` (stereo unspecified), the Activity in the data set filed under Rattus norvegicus is 4%.

In data set [1], `CCCCC1(c2ccc(C)cc2)NC(=O)NC1=O` (stereo unspecified) had a pIC50 of 4.02.

In the case of `CCCN(CC)C(CC)C(=O)Nc1c(C)cccc1C` (stereo unspecified) [ETIDOCAINE], the logP in data set [2] came out at 3.87.

In turn, `CCCCCCCCCC(O)(C(N)=O)c1cc(C)c(NC(=O)CN(CC)CC)c(C)c1` (stereo unspecified) came in with an Activity in the data set filed under Rattus norvegicus of 63%.

In data set [1], `CCN(CC)CCOC(=O)c1ccc(N)cc1` [PROCAINE] showed a pIC50 of 3.96. Also, in data set [2], the logP came out at 2.53.

Compound `O=C1NC(=O)C(c2ccccc2)(C2CCCCC2)N1` (stereo unspecified) gave a pIC50 in data set [1] of 4.24.

The values above are taken from ChEMBL document CHEMBL1152497, “Ligand-based design and synthesis of novel sodium channel blockers from a combined phenytoin-lidocaine pharmacophore” (Bioorg Med Chem, 2009).
